Assay results taken from PubChem BioAssay.
Activity calls are given as the source filed them.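 Rule for the calls: active = primary screen active whose calcium signal fell more than 3 SD beyond the full-serotonin control mean in both duplicate plates; inactive = the rest.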

Experiment: calcium flux inhibitors in TRPC4/5HT1a cells, confirmation, counter-screen for TRPC4 inhibitor project, cell-based, second counter screen, HEK293 TRPC4/5HT1a, Fluo-4 (AID 434978);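 for outcome: serotonin given first at submaximal then at maximal dose after compound preincubation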
Conditions: Fluo-4 calcium flux, at 10 µM, serotonin added to trigger calcium flux; stronger effect = higher value
Outline: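 Test system: HEK293 cells stably co-expressing TRPC4 channel and 5HT1a serotonin receptor / Schedule: three 110 s phases (compound, two serotonin additions) / Measured by: kinetic Fluo-4 fluorescence readout of calcium flux / Benchmarks: maximal serotonin stimulation controls / Repeats: duplicate plates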
In the case of `CC(C)C(NC(=O)c1ccc(C(C)(C)C)cc1)C(=O)NCC(c1ccccc1)N(C)C` (centres undefined), the outcome is reported as “inactive”.
In the case of `CN(C)CCCN(C(=O)c1ccc(S(=O)(=O)N2CCCC2)cc1)c1nc2c(F)cc(F)cc2s1`, the outcome is reported as “inactive”.
For `CCC1CCCCN1CCN1C(=O)C2C(C(=O)Nc3ccc(OC)cc3)C3C=CC2(O3)C1C(=O)NC1CCCCC1` (centres undefined), the outcome was “inactive”.
In the case of `Cc1cc(Nc2ccc(C)c(C)c2)c2ccccc2n1`, the inhibition is reported as 30.8% (active).
In the case of `CCCc1nc2ccccc2n1Cc1ccccc1OC`, the inhibition is reported as 32.4% (active).
For `CCCCOc1ccc(Nc2cc(Cl)ccc2C(=O)O)cn1`, the inhibition was 27.6% (active).
In the case of `N#Cc1c(N)sc2c1CCCCCC2`, the inhibition is reported as 32.3% (active).
For `Cc1cc(OCc2cc(C(=O)NCCN3CCCCC3CO)no2)cc(C)c1Cl` (centres undefined), the inhibition was 21.5% (active).
In the case of `Cc1cccc(C)c1-n1cccc1/C=C1\SC(=S)N(c2cccc(C(=O)O)c2)C1=O`, the inhibition is reported as 23.2% (active).
For `Clc1ccc(COc2ccccc2CNCc2cccnc2)cc1`, the inhibition was 27.8% (active).
For `C=CCOc1ccc(C2CC(C)=NN2c2ccccc2)cc1` (centres undefined), the inhibition was 32% (active).
For `CCCCN=C(Nc1ccc(Cl)cc1)c1cccnc1`, the outcome was “inactive”.
With `OCc1ccccc1CNCc1ccccc1` the inhibition was 18.7% (active).
With `Cc1ccc(Nc2cc(C)nc3ccc(C)cc23)cc1` the inhibition was 25.7% (active).
In the case of `C=CCSc1nnc2n(-c3ccccc3OC)c(=O)c3c4c(sc3n12)CCC4`, the inhibition is reported as 29.1% (active).
In the case of `Cc1ccc(NC(=O)CN2CCc3ccccc3C2)cc1F`, the outcome is reported as “inactive”.
For `c1ccc(CN2CCN(Cc3c[nH]c4ccccc34)CC2)cc1`, the inhibition was 31.6% (active).
In the case of `OCCNc1nc2ccccc2n1CCN1CCCCC1`, the inhibition is reported as 22.9% (active).
For `COc1ccc(NC(=O)c2c[nH]n3c(=O)cc(C4CCN(C(=O)OC(C)(C)C)CC4)nc23)cc1Cl`, the inhibition was 40.1% (active).
With `CC1CCCN1CC#CC(O)(c1ccccc1)c1ccccc1` (centres undefined) the inhibition was 33.5% (active).
With `CCOC(=O)c1c(N)sc(C(O)(C(F)(F)F)C(F)(F)F)c1-c1ccccc1` the inhibition was 36.8% (active).
In the case of `CCCCN(Cc1ccccc1)C(=O)C1CCN(Cc2sccc2C)CC1`, the inhibition is reported as 32.5% (active).
With `CCc1ccc2nc3nc(C)cc(C)c3c(N)c2c1` the inhibition was 15.6% (active).
In the case of `Cc1ccc(C)c(S(=O)(=O)/N=C2\C=C(NS(=O)(=O)c3ccccc3)C(=O)c3ccccc32)c1`, the outcome is reported as “inactive”.
In the case of `Cc1ccn2c(-c3csc(NCc4ccco4)n3)c(C)nc2c1`, the inhibition is reported as 22.8% (active).
In the case of `CCCCC(=O)N(c1ccc(C(=O)O)cc1)c1nc(-c2ccc(Cl)cc2)c(CC)s1`, the inhibition is reported as 17.1% (active).
In the case of `CC(=O)c1ccc2c(c1)N(C)c1ccccc1S2`, the inhibition is reported as 36.8% (active).
In the case of `Cc1ccc2c(c1)N(C(=O)CCC(=O)Nc1ccccc1Br)CC(C)O2` (centres undefined), the inhibition is reported as 31.8% (active).
For `OCC1(CCCc2ccccc2)CCN(Cc2cc(F)ccc2F)CC1`, the outcome was “inactive”.
For `CC(C)c1ccc(S(=O)(=O)/N=C2\C=C(NS(=O)(=O)c3ccccc3)C(=O)c3ccccc32)cc1`, the inhibition was 19.2% (active).
For `Cc1cc(NCc2ccccc2)nc(N2CCOCC2)n1`, the inhibition was 26.5% (active).
With `CCOc1ccc(NC(=O)c2c[nH]n3c(=O)cc(C4CCN(C(=O)OC(C)(C)C)CC4)nc23)cc1` the inhibition was 43.4% (active).
For `COCCn1c(SCc2cc(C(C)=O)ccc2OC)nc2cc(Cl)ccc2c1=O`, the outcome was “inactive”.
With `CCc1cc(C(c2cccc(OC)c2)N2CCOCC2)c(NC(=O)c2ccccc2)s1` (centres undefined) the inhibition was 28% (active).
For `CC(=O)Nc1ccc(S(=O)(=O)NC2=C(N3CCN(Cc4ccccc4)CC3)C(=O)c3ccccc3C2=O)cc1`, the outcome was “inactive”.
In the case of `COc1ccc(C2=NN(C(=O)c3ccccc3)C(c3ccc(OC)c(OC)c3)C2)c(O)c1` (centres undefined), the outcome is reported as “inactive”.
In the case of `COc1cccc(CNC(=O)CCC2CCCN(Cc3cc(Cl)ccc3O)C2)c1` (centres undefined), the inhibition is reported as 29% (active).
For `Cc1c(CN2CCC(n3nccc3NC(=O)CCc3ccccc3)CC2)cnn1C`, the outcome was “inactive”.
With `CCOC(=O)C(C)Sc1nc2c(c(=O)[nH]c(=O)n2C)n1Cc1ccc(Cl)cc1` (centres undefined) the inhibition was 19.9% (active).
